Compound activity from PubChem.
A selection: hits, their analogues and other compounds. The true share with any hit is near 3.8%.
CSC inhib – cancer stem cell viability inhibitors, primary screen, luminescence; 1.1% of 300,000 active; AID 2717, 2010; cancer stem cell-like cells viability; inhibition, % at 7.5 µM; in the data active means inhibition above about 75%; inconclusive means no clear call, values can overlap the other calls; tested in HMLE shEcad cells
TMEM16A inh – TMEM16A chloride channel inhibitors, primary screen, cell-based, HTS; Anoctamin-1 (Mus musculus), Q8BHY3; HEK293 TMEM16A/YFP iodide influx fluorescence, ionomycin; normalized B-score (activity score, 25-100; higher = stronger inhibition) at 10 µM; 1.2% of 310,000 active; AID 588511, 2011;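 active means ratio plate-corrected score three or more library SD toward inhibition, starting fluorescence score within five deviations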;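 further: score derived from kinetic fluorescence span divided by baseline fluorescence per well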
Beta apoptosis – inhibitors of cytokine-induced beta cell apoptosis, primary screen, luminescence; INS-1E cytokine-induced death, ATP luminescence, 48 h; percent of positive-control rescue, neutral wells zero; protection from apoptosis, % (concentration not given with the values); 0.8% of 300,000 active;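 active means Every replicate reaches about 75%, or at least half do and their mean reaches it too, limit read from the data; inconclusive means At least half of replicates reach the limit but their mean does not; inactive means Under half of replicates reach the limit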;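 further: higher means more ATP so stronger rescue from cytokine killing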
TMEM16A act – TMEM16A chloride channel activators or potentiators, primary screen, cell-based, HTS | Anoctamin-1 (Mus musculus), Q8BHY3 | HEK293 TMEM16A/YFP-H148Q/I152L, iodide quench fluorescence; hits give low values | B-score at 10 µM | 0.3% of 340,000 active | AID 623877, 2012;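 active means fluorescence-ratio B-score plate-corrected deviation score at least 3 library SD below zero, with starting fluorescence score within 5 deviations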;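 further: channel opened by trigger with iodide after compound preincubation; score built on the fluorescence ratio of max minus min over baseline; more negative score means more quench and so TMEM16A activation or potentiation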
MC4R ag barr – MC4R agonists recruiting beta-arrestin, primary screen, cell-based, luminescence, agonist arm of biased-ligand search. AID 540308, 2011. activation, % at 8.9 µM. U2OS MC4R beta-arrestin complementation; percent of melanotan II response, DMSO zero. 0.98% of 360,000 active;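 active means activation above a per-plate cutoff, the mean activation of sample wells on that plate plus 3 SD, cut at about 8% in these data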
MC4R antagonist – MC4R antagonists of cAMP signaling, primary screen, cell-based, TR-FRET, antagonist arm of biased-ligand search; inhibition, % at 6.5 µM; MC4R-expressing cells, MTII-stimulated cAMP, LANCE TR-FRET; AID 540295, 2011; Melanocortin receptor 4 (Homo sapiens), P32245; 0.48% of 360,000 active;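 active means inhibition above its plate's cutoff, the mean of tested wells on that plate plus 3 SD, cut at about 29% in these data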
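System – human MC4R-expressing U2OS cells · Also added – Melanotan II · Dosing – one concentration, 6.5 µM nominal · Timing – 30-min compound, 1-h challenge, 1-h detection, room temperature · Measured by – Eu-cAMP/anti-cAMP TR-FRET, emission 671 nm · Replicates – singlicate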
MC4R barr ag – MC4R beta-arrestin agonists, retest, confirmation, cell-based, luminescence, U2OS | activation, % at 8.9 µM | U2OS MC4R beta-arrestin recruitment; scaled DMSO 0%, Melanotan II 100% | shares compounds with MC4R ag barr | 31% of 2,400 active;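 active means mean activation across replicates above the hit cutoff set in the earlier primary screen, cut at about 8% in these data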
MOR-DOR barr ag – agonists of MOR-DOR heterodimerization, counter-screen for MC4R biased agonist project, cell-based, luminescence. shares compounds with MC4R ag barr. U2OS PathHunter beta-arrestin, beta-gal luminescence; percent of deltorphin B response, DMSO zero. activation, % at 9.2 µM. 5.8% of 2,400 active. AID 602194, 2012;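 active means mean activation across replicates exceeds the hit threshold derived in the earlier primary screen, cut at about 18% in these data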
Target sequence (P35372 whole entry, looked up): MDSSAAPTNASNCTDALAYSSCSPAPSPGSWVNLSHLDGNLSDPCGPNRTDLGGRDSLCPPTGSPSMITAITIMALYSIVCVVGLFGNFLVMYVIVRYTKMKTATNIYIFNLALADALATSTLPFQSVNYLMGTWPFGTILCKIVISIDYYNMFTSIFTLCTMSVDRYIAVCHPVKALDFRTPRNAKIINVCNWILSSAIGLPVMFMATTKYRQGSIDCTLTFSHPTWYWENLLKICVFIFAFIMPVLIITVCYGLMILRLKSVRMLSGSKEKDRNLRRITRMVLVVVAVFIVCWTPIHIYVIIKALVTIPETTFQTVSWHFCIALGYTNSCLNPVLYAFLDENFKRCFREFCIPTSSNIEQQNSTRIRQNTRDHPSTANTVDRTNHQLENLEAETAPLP
Target sequence (P41143 whole entry, looked up): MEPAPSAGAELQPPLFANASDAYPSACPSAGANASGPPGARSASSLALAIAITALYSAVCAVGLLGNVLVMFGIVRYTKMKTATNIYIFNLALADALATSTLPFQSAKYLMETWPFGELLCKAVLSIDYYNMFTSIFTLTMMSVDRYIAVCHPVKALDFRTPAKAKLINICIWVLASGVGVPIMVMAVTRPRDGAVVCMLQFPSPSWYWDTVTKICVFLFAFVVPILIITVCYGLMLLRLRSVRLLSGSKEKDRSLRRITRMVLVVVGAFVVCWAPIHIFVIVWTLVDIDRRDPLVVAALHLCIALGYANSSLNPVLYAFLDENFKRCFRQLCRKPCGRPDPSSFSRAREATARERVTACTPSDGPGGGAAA
Numbers stand for hits; - = inactive; ? = inconclusive; . = no result shown.

SMILES	CSC inhib	TMEM16A inh	Beta apoptosis	TMEM16A act	MC4R ag barr	MC4R antagonist	MC4R barr ag	MOR-DOR barr ag
NC(c1csc(Nc2cc(Oc3ccccc3)ncn2)n1)C1CCCCC1 (centres undefined)	.	.	.	.	10	-	28	20
CC(c1ccccc1)c1nnc(NC(=O)c2ccc3c(c2)OCO3)s1 (centres undefined)	-	-	-	-	15.1	-	-	-
COc1cccc(Nc2nc(-c3ccccc3O)nc3ccccc23)c1	-	-	-	-	17.3	-	-	-
Cc1cccc(OCCn2c(=S)[nH]c3ccccc32)c1	-	-	-	-	-	-	.	.
CCC(C(=O)OCC(=O)NC(=O)NC(C)(C)C)c1ccccc1 (centres undefined)	-	-	-	-	9.7	-	-	-
O=C(Nc1ccc(-c2noc(COc3ccccc3Cl)n2)cc1)c1ccco1	-	-	.	-	27	-	-	-
Cc1nc(C)c(NC(=O)N2CCc3ccccc32)cc1NC(=O)N1CCc2ccccc21	-	-	-	-	24.7	-	-	-
CN(Cc1nc2ccccc2c(=O)[nH]1)C(=O)c1cc(C2CC2)nn1-c1ccccc1	-	.	-	-	-	-	.	.
CCO[C@H]1OC(C(=O)N2CCOCC2)=C[C@@H](c2coc3ccccc3c2=O)[C@@H]1CCCO	-	-	-	-	-	-	.	.
COc1cccc(-c2nc(NCc3ccccc3)c3ccccc3n2)c1O	-	-	-	-	18.3	-	-	-
O=C(CSc1nccc(-c2ccc(Br)cc2)n1)NCCc1ccccc1	-	-	.	-	11.7	-	-	-
CN(C)C(=O)CCc1ccc2c3c([nH]c2c1)[C@]1(C)[C@@H](C(=O)N2CCOCC2)C[C@H](CC(=O)NCCCn2ccnc2)C(=O)N1CC3	.	.	.	.	-	-	.	.
COc1ccc(OCCn2c(C)c(/C=N/n3cnnc3)c3ccccc32)cc1	-	-	-	-	-	-	.	.
Nc1ccccc1-c1nnc(-c2ccc(-c3ccccc3)cc2)o1	.	-	-	-	12.1	-	-	-
COc1cccc(-c2ccc(C#N)c(SCC(=O)NCc3ccco3)n2)c1	-	-	-	-	19	-	-	-
Cn1c(-c2cccc(Br)c2)cnc1NCc1ccccc1O	-	-	-	-	-	-	.	.
Cc1ccc(SCCNC(=S)Nc2ccccc2)cc1	-	-	-	-	-	-	.	.
Cc1ccc(S(=O)(=O)Nc2ccc3c4c(cccc24)CC3)c(C)c1	-	-	-	-	-	-	.	.
COc1ccc(NC(=S)N/N=C/c2ccc(F)c(F)c2)cc1	.	-	-	-	13.7	-	-	-
CCCc1ccc(Oc2coc3cc(OCC(=O)Nc4ccccc4C)ccc3c2=O)cc1	-	-	-	-5.2	22	-	15	-
Cc1cccc2nc(-c3cccnc3)c(NCCC(C)C)n12	-	-	-	-	-	-	.	.
COCCn1c(SCC(=O)Nc2ccc(NC(=O)c3ccco3)c(OC)c2)nc2ccccc2c1=O	-	-	-	-	26.6	-	-	-
CCC(=O)N1CCN(c2ccc(NC(=O)c3ccc4ccccc4c3)cc2)CC1	-	-	-	-	17	-	-	-
COc1cccc(N2CCN(CC(=O)Nc3ccc(SC(F)F)cc3)CC2)c1	-	-	-	-	-	-	.	.
COC(=O)c1sccc1NC(=O)c1ccc2c(c1)OCO2	-	-	-	-	14.5	-	-	-
SMILES	CSC inhib	TMEM16A inh	Beta apoptosis	TMEM16A act	MC4R ag barr	MC4R antagonist	MC4R barr ag	MOR-DOR barr ag
CN(CC(=O)Nc1ccncc1)S(=O)(=O)c1ccc(Br)cc1	.	-	-	-	-	-	.	.
CCOC(=O)c1c(C)[nH]c(C(=O)Cn2nnc(-c3ccc(Cl)cc3)n2)c1C	-	-	-	-	18.4	-	10.6	-
COc1cc(CNCCO)cc(Cl)c1OCc1ccccc1Cl	-	-	-	-	-	-	.	.
C/C(=N\NC(=O)c1cc(O)cc(O)c1)c1ccc(NC(=O)Cc2ccccc2)cc1	-	-	-	-	-	-	.	.
CCc1ccc(NC(=O)C(=O)NCCOc2ccccc2Cl)cc1	-	-	-	-	21	-	-	-
CN(CC(=O)Nc1ccc(F)c(F)c1F)C(=O)CCN1C(=O)C2CCCCC2C1=O (centres undefined)	-	.	-	-	-	-	.	.
Cc1cc(=O)oc2cc3oc(=O)cc(C)c3cc12	-	-	.	-	-	-	.	.
Cc1ccc(N=Nc2ccc(O)c3ncccc23)cc1	99	-	102	-	11	-	-	-
O=C(c1ccco1)N1CCN(C(=O)c2cc3ccccc3oc2=O)CC1	-	-	-	-	-	-	.	.
CC(C)CC(N)c1csc(Nc2ccc(C(F)(F)F)cn2)n1 (centres undefined)	.	.	.	.	10.0	-	25.8	-
COc1ccc(-c2cnc3c(NC=O)cc(-c4ccccc4)cn23)cc1OC	.	.	.	.	26.9	-	-	-
O=S(=O)(Nc1cccc(-n2cnnn2)c1)c1ccccc1C(F)(F)F	-	-	-	-	-	-	.	.
COc1ccc(CNc2ncnc3sccc23)cc1OC	-	-	-	-	-	-	.	.
CCOc1ccc(CN2CCN(Cc3[nH]c4ccccc4c3C)CC2CCO)cc1 (centres undefined)	-	-	-	-	12	-	-	22
Cc1ccccc1NC(=O)CSc1nnc(C2CC2)n1CC1CCCO1 (centres undefined)	-	-	-	-	-	-	.	.
Clc1ccc(Cn2ncc3c(N4CCN(c5ccccc5)CC4)ncnc32)cc1	.	.	.	.	11.4	-	16.8	-
Cc1ccccc1C(=O)N[C@H](C(=O)Nc1ccc(Cl)c(Cl)c1)C(C)C	-	-	-	-	17	-	-	-
O=CNc1cc(-c2ccsc2)cn2c(-c3ccccc3)cnc12	.	.	.	.	32.2	-	34.6	-
